Assay results from publication PMC3913215 (Molecular microbiology, 2009).

Columns and labels:
[1] = test system: N-terminal truncations of AgrC-I; assay: β-lactamase reporter assay, N-terminally truncated AgrC-I alone; assay type: cell-based, S. aureus; conditions: two truncated sensor domains, expressed alone (Figure S5A)
[2] = test system: AgrC-I G396A; assay: β-lactamase reporter assay, AgrC-I G396A; assay type: cell-based, S. aureus; conditions: individual G-box glycine mutant; varying concentrations of synthetic AIP
[3] = test system: AgrC-IHis / AgrC-ISensor, Kin; assay: β-lactamase reporter assay, activation of AgrC-IHis / AgrC-ISensor, Kin; assay type: cell-based, S. aureus; conditions: Kin combined with AgrC-IHis versus AgrC-ISensor, His
[4] = molecular target: WT AgrC-II; assay: β-lactamase reporter assay, WT AgrC-II; assay type: cell-based, S. aureus; conditions: read-out: EC50 (no activation); P3-blaZ reporter cells, nitrocefin method
Procedure, shortened: (§1)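 Agr-deficient S. aureus RN10829 derivatives lacking AIP production, carrying a chromosomal P3-blaZ fusion and agrP2-driven plasmid agrC (compatible plasmids for co-expression), grown to mid-exponential phase in CYGP or MH broth at 37 °C with shaking. Cells were plated and given increasing synthetic AIP. β-Lactamase was read by nitrocefin initial velocity as percent maximal activation. EC50 came from a four-parameter logistic fit. Two or three replicates.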

[5] = test system: AgrC-I G394A; assay: β-lactamase reporter assay, AgrC-I G394A; assay type: cell-based, S. aureus; conditions: individual G-box glycine mutant; varying concentrations of synthetic AIP
[6] = test system: AgrC-I-GFP; assay: β-lactamase reporter assay, AgrC-I-GFP; assay type: cell-based, S. aureus; conditions: C-terminal GFP fusion (Figure S2)
[7] = test system: AgrC-ISensor (T104V, S107A, S116I); conditions: mutations in second extracellular loop; ref Geisinger et al., 2008; cited from earlier work
[8] = test system: AgrC-II; conditions: background statement, no reference at the place; cited from earlier work
[9] = test system: AgrC-IHis (H239Q); assay: β-lactamase reporter assay, AgrC-IHis; assay type: cell-based, S. aureus; conditions: H-box mutant; varying concentrations of synthetic AIP (Figure S1)
Procedure, shortened: as §1

[10] = test system: AgrC-IHis / AgrC-IKin; assay: β-lactamase reporter assay, activation of co-expressed AgrC-IHis / AgrC-IKin; assay type: cell-based, S. aureus; conditions: co-expressed mutants
Procedure, shortened: as §1

[11] = test system: AgrC-I N339D; assay: β-lactamase reporter assay, AgrC-I N339D; assay type: cell-based, S. aureus; conditions: N-box mutant; varying concentrations of synthetic AIP
[12] = test system: AgrC-ISensor, His / AgrC-ISensor, Kin; assay: β-lactamase reporter assay, co-expressed AgrC-ISensor, His / AgrC-ISensor, Kin; assay type: cell-based, S. aureus
Procedure, shortened: as §1

[13] = test system: AgrC-IHis / AgrC-IΔ1-135, Kin; assay: β-lactamase reporter assay, AgrC-IHis / truncated AgrC-IΔ1-135, Kin; assay type: cell-based, S. aureus; conditions: full-length AgrC-IHis with AgrC-IΔ1-135, Kin (Figure S5B)

## AIP-I
[1]
  activation by AIP-I: None of the resulting dimers, with two truncated sensor domains, displayed significant activity
[2]
  receptor activation: weaker activation than that seen with AgrC-I N339D
[3]
  increase in activation by AIP-I: approximately 30 -fold
[4]
  EC50: > 10 µM
[5]
  receptor activation: weaker activation than that seen with AgrC-I N339D
[6]
  receptor activation compared to WT: only slightly decreased compared to the WT receptor
[7]
  reduction in sensitivity to AIP-I: about 50 -fold
[8]
  antagonism of AgrC-II: potent cross-group inhibitors
[9]
  receptor activation: completely inactive
[10]
  maximal activity compared to WT AgrC: moderately reduced compared to WT AgrC
[11]
  receptor activation: only partially reduced receptor activation
[12]; AgrC-ISensor, His / AgrC-ISensor, Kin versus WT sensor domains
  reduction in activity compared with WT sensor domains: over 150 -fold
[12]; co-expressed mutants, both sensor domains mutated
  EC50: 6.1 µM
[13]
  activation by AIP-I: significant activity
  maximal activation relative to full-length complementary pair: only a third of that observed for the full-length complementary pair
